Laboratory results as given in ChEMBL document CHEMBL5236601, “Development and Utility of a PAK1-Selective Degrader” (J Med Chem, 2022).
pEC50: −log10 of the molar value. Activity calls are given as the source filed them. The rule behind the calls is not given here.

Key:
Format in all cases: functional, cell-based
[1] = (§1) Antiproliferative activity against human OMM-1 cells assessed as cell viability measured after 72 hrs incubation by MTT assay; conditions: OMM-1, 72 h
How it was run: (§2)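 Seeded at 2 x 10^3 cells/well overnight, then exposed to a range of concentrations for 72 hours (the figure legend states 96 hr). Cell viability read by MTT, with medium alone as blank. Triplicate wells, at least three independent experiments. IC50/EC50 from curve fitting, reported as means ± SD (n=3).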

MCF7 [2] = assay: Antiproliferative activity against human MCF7 cells assessed as cell viability measured after 72 hrs incubation by MTT assay; how it was run: as §2
MCF7 [3] = assay: Antiproliferative activity against human MCF7 cells assessed as effect on doxycycline-induced PAK1-specific shRNA mediated reduction in PAK1 expression by measuring reduction in cell index after 114 hrs
[4] = (§3) Antiproliferative activity against human HeyA8 cells assessed as cell viability measured after 72 hrs incubation by MTT assay; conditions: HEY A8, 72 h; how it was run: as §2
OVCAR-3 = assay: Antiproliferative activity against human OVCAR-3 cells assessed as cell viability measured after 72 hrs incubation by MTT assay; how it was run: as §2
OMM-1 = assay: as §1; how it was run: as §2
HEY A8 = assay: as §3; how it was run: as §2

CC(C)NC(=O)N1CC[C@@H](NC2=Nc3cc(F)ccc3N(CC(F)F)c3ccc(Cl)cc32)C1
pEC50 [1]: 4.92 | pEC50 (MCF7 [2]; MCF7, 72 h): 4.93 | Activity (MCF7 [3]): Active | pEC50 [4]: 4.47 | pEC50 (OVCAR-3; OVCAR-3, 72 h): 5.05

Nc1cccc2c1CN(C1CCC(=O)NC1=O)C2=O (centres undefined)
Activity (OMM-1): inactive | Activity (MCF7 [2]): inactive | Activity (HEY A8): inactive | Activity (OVCAR-3): inactive
